# According to publication PMC8897028 (Acta Pharmaceutica Sinica. B, 2021):
# Experiments:
# hTRPV3 = molecular target: T1, hTRPV3 (Homo sapiens, UniProt Q8NET8); assay: inside-out single-channel recordings of HEK293 cells overexpressing hTRPV3; format: biochemical; settings: for channel open probability: compound 100 μmol/L in the presence of carvacrol 300 μmol/L, from 26.9 ± 5.5%, +80 mV, n = 4; for effect on ion permeation or single-channel conductance: single-channel level
# T1 sequence (Q8NET8 1-790): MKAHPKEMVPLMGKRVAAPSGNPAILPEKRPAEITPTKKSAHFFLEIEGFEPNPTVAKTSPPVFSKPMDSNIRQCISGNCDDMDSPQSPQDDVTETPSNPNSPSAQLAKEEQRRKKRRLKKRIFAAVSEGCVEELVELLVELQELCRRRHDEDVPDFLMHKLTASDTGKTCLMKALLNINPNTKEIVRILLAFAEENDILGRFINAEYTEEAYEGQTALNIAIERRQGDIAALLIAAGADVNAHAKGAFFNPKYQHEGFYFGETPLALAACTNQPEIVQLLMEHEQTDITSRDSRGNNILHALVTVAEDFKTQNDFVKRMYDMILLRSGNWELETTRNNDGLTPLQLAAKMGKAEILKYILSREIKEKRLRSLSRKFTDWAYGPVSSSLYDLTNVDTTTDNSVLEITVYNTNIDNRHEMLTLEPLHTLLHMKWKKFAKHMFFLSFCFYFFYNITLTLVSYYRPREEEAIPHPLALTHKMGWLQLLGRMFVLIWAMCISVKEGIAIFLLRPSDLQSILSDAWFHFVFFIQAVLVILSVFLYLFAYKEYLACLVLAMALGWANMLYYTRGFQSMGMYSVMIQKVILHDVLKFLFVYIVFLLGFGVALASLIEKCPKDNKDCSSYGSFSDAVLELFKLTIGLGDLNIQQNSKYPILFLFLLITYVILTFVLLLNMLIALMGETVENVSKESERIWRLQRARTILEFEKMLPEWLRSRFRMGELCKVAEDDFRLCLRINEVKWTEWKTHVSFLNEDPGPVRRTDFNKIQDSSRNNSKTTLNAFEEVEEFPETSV
# Summary of the method: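 Inside-out patches from EGFP-identified HEK293 cells, 18 h after hTRPV3 transfection, used 6–10 MΩ pipettes. Patches were held at 0 mV, then stepped to +80 mV. Currents were sampled at 10 kHz, filtered at 2.9 kHz, at 22–24 °C. All-points histograms were Gaussian-fitted for conductance and mean open probability; n = 4.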
# mTRPV3 L669A = molecular target: T2, mTRPV3 L669A (Mus musculus, UniProt Q8K424, L669A); assay: whole-cell patch-clamp of mTRPV3 L669A mutant in HEK293 cells; format: cell-based; settings: compound 50 μmol/L; 2-APB; compared with WT mTRPV3
# T2 sequence (Q8K424 1-791 L669A): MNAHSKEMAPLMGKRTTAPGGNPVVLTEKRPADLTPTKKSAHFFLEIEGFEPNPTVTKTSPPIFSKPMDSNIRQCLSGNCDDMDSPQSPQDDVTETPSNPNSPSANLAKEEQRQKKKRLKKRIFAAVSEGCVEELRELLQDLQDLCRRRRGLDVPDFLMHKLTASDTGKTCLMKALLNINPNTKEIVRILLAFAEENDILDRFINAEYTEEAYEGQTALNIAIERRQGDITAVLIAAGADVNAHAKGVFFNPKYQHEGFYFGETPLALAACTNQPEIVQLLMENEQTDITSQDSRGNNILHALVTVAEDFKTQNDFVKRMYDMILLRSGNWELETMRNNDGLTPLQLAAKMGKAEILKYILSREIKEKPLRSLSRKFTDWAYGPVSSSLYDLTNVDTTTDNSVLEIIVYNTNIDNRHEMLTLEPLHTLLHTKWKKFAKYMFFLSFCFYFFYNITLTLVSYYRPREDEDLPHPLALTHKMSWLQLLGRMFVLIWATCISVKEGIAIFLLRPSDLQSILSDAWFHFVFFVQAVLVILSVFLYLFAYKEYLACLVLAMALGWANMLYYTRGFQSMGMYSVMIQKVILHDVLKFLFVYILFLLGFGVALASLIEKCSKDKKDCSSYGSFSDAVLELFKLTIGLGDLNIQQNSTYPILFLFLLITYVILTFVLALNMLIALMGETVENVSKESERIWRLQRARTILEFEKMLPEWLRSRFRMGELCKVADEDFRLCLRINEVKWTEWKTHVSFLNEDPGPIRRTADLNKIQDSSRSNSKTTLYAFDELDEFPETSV
# Summary of the method: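 Mouse Trpv3 point mutants were made by site-directed mutagenesis, sequence-verified, and transiently expressed in HEK293 cells alongside wild-type mTRPV3. Whole-cell ramp recordings (−100 to +100 mV, 500 ms, holding 0 mV) were made at 22–24 °C. Currents were activated by 2-APB, and inhibition by 50 μmol/L test compound in the presence of 2-APB was compared with wild type; n = 3–8.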
# hTRPV4 = hTRPV4 (Homo sapiens, UniProt Q9HBA0); assay: whole-cell patch-clamp of TRPV4 currents in HEK293 cells; format: cell-based; settings: compound 50 μmol/L; current elicited by 100 nmol/L GSK1016790A
# Summary of the method: (§1)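 Human channel cDNAs were transiently transfected into HEK293 cells with Lipofectamine 2000. EGFP-positive cells were recorded whole-cell 18 h later at 22–24 °C with ~4.0 MΩ fire-polished pipettes. Cells were held at 0 mV with 500-ms ramps from −100 to +100 mV every 2 s. Test compound in perfusion solution was co-applied with agonist, and average current inhibition was summarised; n = 4–6.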
# hTRPV1 = hTRPV1 (Homo sapiens, UniProt Q8NER1); assay: whole-cell patch-clamp of TRPV1 currents in HEK293 cells; format: cell-based; settings: compound 50 μmol/L; current induced by capsaicin 1 μmol/L
# Summary of the method: as §1
# Sequence of hTRPV4 (Q9HBA0 whole entry, the tested form may be a part): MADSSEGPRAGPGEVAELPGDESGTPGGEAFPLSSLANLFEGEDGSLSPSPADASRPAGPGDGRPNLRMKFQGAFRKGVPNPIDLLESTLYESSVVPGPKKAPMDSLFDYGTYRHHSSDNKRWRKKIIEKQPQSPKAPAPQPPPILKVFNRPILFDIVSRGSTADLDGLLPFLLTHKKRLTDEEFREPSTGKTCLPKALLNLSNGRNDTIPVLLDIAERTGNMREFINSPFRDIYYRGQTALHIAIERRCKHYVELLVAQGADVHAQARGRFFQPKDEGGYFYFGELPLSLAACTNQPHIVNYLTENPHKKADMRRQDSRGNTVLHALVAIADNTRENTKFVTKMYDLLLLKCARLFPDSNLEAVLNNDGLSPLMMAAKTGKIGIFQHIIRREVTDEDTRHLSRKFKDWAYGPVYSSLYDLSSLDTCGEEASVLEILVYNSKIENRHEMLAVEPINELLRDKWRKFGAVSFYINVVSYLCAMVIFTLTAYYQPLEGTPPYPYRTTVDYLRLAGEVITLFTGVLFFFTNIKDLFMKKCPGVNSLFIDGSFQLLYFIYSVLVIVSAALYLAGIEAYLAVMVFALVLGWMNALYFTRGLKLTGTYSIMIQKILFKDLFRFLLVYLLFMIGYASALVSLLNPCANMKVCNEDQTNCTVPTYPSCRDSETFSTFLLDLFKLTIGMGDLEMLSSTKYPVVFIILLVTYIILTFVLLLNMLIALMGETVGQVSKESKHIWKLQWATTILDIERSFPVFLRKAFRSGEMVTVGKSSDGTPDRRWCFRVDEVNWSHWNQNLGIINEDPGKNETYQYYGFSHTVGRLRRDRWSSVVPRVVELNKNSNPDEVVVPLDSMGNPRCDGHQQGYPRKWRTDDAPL
# Sequence of hTRPV1 (Q8NER1 whole entry): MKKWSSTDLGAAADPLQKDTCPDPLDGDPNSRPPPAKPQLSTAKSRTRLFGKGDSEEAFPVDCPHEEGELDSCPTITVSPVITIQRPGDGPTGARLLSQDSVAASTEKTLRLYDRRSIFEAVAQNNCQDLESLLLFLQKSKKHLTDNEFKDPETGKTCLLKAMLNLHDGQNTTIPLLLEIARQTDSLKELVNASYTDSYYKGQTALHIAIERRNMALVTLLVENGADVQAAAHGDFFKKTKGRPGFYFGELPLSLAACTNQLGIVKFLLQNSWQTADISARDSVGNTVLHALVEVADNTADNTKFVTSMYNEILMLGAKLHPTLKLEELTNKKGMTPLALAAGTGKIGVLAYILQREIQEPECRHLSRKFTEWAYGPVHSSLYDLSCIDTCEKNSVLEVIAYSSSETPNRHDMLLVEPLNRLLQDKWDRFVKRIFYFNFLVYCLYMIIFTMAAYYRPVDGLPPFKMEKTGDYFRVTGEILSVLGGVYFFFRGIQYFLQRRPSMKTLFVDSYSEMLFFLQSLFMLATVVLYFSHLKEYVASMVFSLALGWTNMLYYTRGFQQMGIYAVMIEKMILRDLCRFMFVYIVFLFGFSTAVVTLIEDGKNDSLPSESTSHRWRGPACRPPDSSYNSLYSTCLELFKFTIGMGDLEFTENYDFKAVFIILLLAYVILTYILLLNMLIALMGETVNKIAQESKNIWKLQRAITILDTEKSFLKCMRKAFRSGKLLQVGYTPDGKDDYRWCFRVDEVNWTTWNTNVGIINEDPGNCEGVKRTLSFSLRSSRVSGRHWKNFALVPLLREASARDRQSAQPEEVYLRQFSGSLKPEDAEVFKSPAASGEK
Structure (SMILES),channel open probability (hTRPV3) [%],effect on ion permeation or single-channel conductance (hTRPV3),effect of mutation on compound-induced inhibition of mTRPV3 currents (mTRPV3 L669A),inhibition of TRPV4 current (hTRPV4),inhibition of TRPV1 currents (hTRPV1)
"O=C(/C=C/c1ccc(O)c(O)c1)O[C@@H]1[C@H](O)C[C@@](O)(C(=O)O)C[C@H]1OC(=O)/C=C/c1ccc(O)c(O)c1 [IAB, isochlorogenic acid B]",3.2 ± 1.1,no effect,no obvious effect,no inhibitory effect,no obvious inhibition
"O=C(/C=C/c1ccc(O)c(O)c1)O[C@@H]1C[C@](O)(C(=O)O)C[C@@H](OC(=O)/C=C/c2ccc(O)c(O)c2)[C@H]1O [IAA, isochlorogenic acid A]",3.7 ± 1.2,no effect,no obvious effect,no inhibitory effect,no obvious inhibition
